Data on 17 molecules can be found in ChEMBL document CHEMBL5108036, “A concise SAR-analysis of antimicrobial cationic amphipathic barbiturates for an improved activity-toxicity profile” (Eur J Med Chem, 2022).

Each structure is given as a SMILES string. A value given as a limit tells only on which side of the number the result lay.

As usually defined, the EC50 is the concentration that produces a half-maximal response. What is called MIC is the least concentration at which growth counts as inhibited. Read a high MIC as weaker potency. As usually defined, the solubility is the dissolved amount per volume that the medium holds.

A short description of series [1]: (§1) Hemolytic activity in human RBC measured after 1 hr by microplate reader method. In kind it is toxicity, cell-based, Erythrocyte. Conditions: human, human red blood cells (erythrocytes). The gist of the method: (§2)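 Human red blood cell lysis was used as the cytotoxicity read-out, expressed as EC50 in µg/mL. The highest concentration tested was 500 µM. Compounds were tested as di-TFA salts.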

Series [2] can be described thus: Selectivity index, ratio HC50 for hemolytic activity in human RBC to MIC for antibacterial activity against Staphylococcus aureus ATCC 9144. Conditions: human red blood cells (erythrocytes). In kind it is toxicity. An outline of the steps:
(§3)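 SI is the ratio of RBC lysis EC50 to MIC for each reference strain.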

Series [3] is described as follows: Selectivity index, ratio HC50 for hemolytic activity in human RBC to MIC for antibacterial activity against Escherichia coli ATCC 25922. In kind it is toxicity. As to conditions: human red blood cells (erythrocytes). An outline of the steps: as §3
Series [4] relates to Staphylococcus aureus. Nature of the series: Antibacterial activity against Staphylococcus aureus ATCC 9144 incubated for 48 hrs and measured by broth microdilution assay. In kind it is functional. The gist of the method: (§4)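 MICs in µg/mL were measured against the reference strains S. aureus ATCC 9144, B. subtilis 168, E. coli ATCC 25922 and P. aeruginosa ATCC 27853. Compounds were tested as di-TFA salts.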

Series [5] deals with Pseudomonas aeruginosa. Nature of the series: Antibacterial activity against Pseudomonas aeruginosa ATCC 27853 incubated for 48 hrs and measured by broth microdilution assay. In kind it is functional. An outline of the steps:
as §4
On the technique in general: Broth dilution looks for growth in wells or tubes with falling amounts of substance.

Series [6] deals with Escherichia coli. Briefly: Antibacterial activity against Escherichia coli ATCC 25922 incubated for 48 hrs and measured by broth microdilution assay. In kind it is functional. The gist of the method: as §4
The nature of series [7]: Selectivity index, ratio HC50 for hemolytic activity in human RBC to MIC for antibacterial activity against Bacillus subtilis 168. In kind it is toxicity. Conditions: human red blood cells (erythrocytes). The gist of the method:
as §3

Series [8] deals with Bacillus subtilis. Nature of the series: Antibacterial activity against Bacillus subtilis 168 incubated for 48 hrs and measured by broth microdilution assay. In kind it is functional. The gist of the method: as §4
Series [9] is described as follows: Selectivity index, ratio HC50 for hemolytic activity in human RBC to MIC for antibacterial activity against Pseudomonas aeruginosa ATCC 27853. In kind it is toxicity. As to conditions: human red blood cells (erythrocytes). The gist of the method: as §3
The nature of series [10]: Solubility in pure water. In kind it is physicochemical.
Series [11] deals with Erythrocyte. Described as §1. In kind it is toxicity, cell-based. As to conditions: erythrocyte. The gist of the method: as §2

In the case of `N=C(N)NCCCN1C(=O)N(CCCNC(=N)N)C(=O)C(Cc2cc(Br)cc(Br)c2)(Cc2cc(Br)cc(Br)c2)C1=O.O=C(O)C(F)(F)F.O=C(O)C(F)(F)F`, a half-maximal response in series [1] (EC50 at 1 h) required 187 µg/mL. For the same molecule, the selectivity ratio in series [2] worked out at 93; in [3] it was 47; in series [7] it was 93; in series [9] it was 23. For the same molecule, the MIC in series [4] came to 2 µg/mL; in series [5] it was 8 µg/mL; in series [6] it was 4 µg/mL; in [8], 2 µg/mL.

As to `N=C(N)NCCCCN1C(=O)N(CCCCNC(=N)N)C(=O)C(Cc2cc(Br)cc(Br)c2)(Cc2cc(Br)cc(Br)c2)C1=O.O=C(O)C(F)(F)F.O=C(O)C(F)(F)F`, the EC50 at 1 h in series [1] is 62 µg/mL. The selectivity ratio in series [2] turned out to be 32; in series [3], 32; in [7] it was 32; in [9] it was 8. In addition, the minimal inhibitory concentration (MIC) in series [4] was found to be 2 µg/mL; in series [5], 8 µg/mL; in series [6], 2 µg/mL; in series [8], 2 µg/mL.

`N=C(N)NCCCN1C(=O)N(CCCNC(=N)N)C(=O)C(Cc2ccc(Br)c(Cl)c2)(Cc2ccc(Br)c(Cl)c2)C1=O.O=C(O)C(F)(F)F.O=C(O)C(F)(F)F` came in with an EC50 at 1 h in series [1] of 348 µg/mL. The MIC in [4] was determined as 2 µg/mL; in [5] it was 32 µg/mL; in series [6] it was 8 µg/mL; in series [8], 2 µg/mL. The solubility in [10] is less than 1000 µg/mL.

Molecule `Cl.Cl.N=C(N)NCCCN1C(=O)N(CCCNC(=N)N)C(=O)C(Cc2cc(C(F)(F)F)cc(C(F)(F)F)c2)(Cc2cc(C(F)(F)F)cc(C(F)(F)F)c2)C1=O` returned a 50% effective concentration (EC50) in series [11] of 118 µg/mL. The figures for the MIC in series [4] and in [6] were 2 µg/mL and 8 µg/mL, respectively. This molecule also displayed a solubility in series [10] of no more than 1000 µg/mL.

For `N=C(N)NCCCN1C(=O)N(CCCNC(=N)N)C(=O)C(Cc2cc(C(F)(F)F)cc(C(F)(F)F)c2)(Cc2cc(C(F)(F)F)cc(C(F)(F)F)c2)C1=O.O=C(O)C(F)(F)F.O=C(O)C(F)(F)F`, the EC50 in series [11] came to 445 µg/mL. Besides, the selectivity ratio in [2] came out at 111; in series [3] it was 56; in [7], 222; in [9], 28. Besides, the minimum inhibitory concentration (MIC) was determined as 4 µg/mL in series [4], 16 µg/mL in [5], 8 µg/mL in series [6] and 2 µg/mL in series [8]. The solubility in series [10] is less than 1000 µg/mL.

In [1], `C[N+](C)(C)CCCCN1C(=O)N(CCCC[N+](C)(C)C)C(=O)C(Cc2cc(Br)cc(Br)c2)(Cc2cc(Br)cc(Br)c2)C1=O.O=C([O-])C(F)(F)F.O=C([O-])C(F)(F)F` came in with an EC50 at 1 h greater than 539 µg/mL. The selectivity ratio in series [2] was greater than 135; in [7] it was greater than 67. The MIC in series [4] was 4 µg/mL; in series [5], 256 µg/mL; in series [6], 128 µg/mL; in [8] it was 8 µg/mL.

Molecule `Cl.Cl.NCCCN1C(=O)N(CCCN)C(=O)C(Cc2ccc(Br)c(Cl)c2)(Cc2ccc(Br)c(Cl)c2)C1=O` had an EC50 in series [11] of 271 µg/mL. For the same molecule, the MIC in [4] and in [6] was 8 µg/mL in each case. For the same molecule, the solubility in series [10] is no more than 1000 µg/mL.

In turn, `NCCCN1C(=O)N(CCCN)C(=O)C(Cc2ccc(Br)c(Cl)c2)(Cc2ccc(Br)c(Cl)c2)C1=O.O=C(O)C(F)(F)F.O=C(O)C(F)(F)F` registered an EC50 at 1 h in series [1] of 323 µg/mL. Also, the selectivity ratio was determined as 40 in [2], 40 in series [3], 81 in series [7] and 20 in series [9]. For the same molecule, the minimal inhibitory concentration (MIC) in [4] was 8 µg/mL; in [5], 16 µg/mL; in series [6] it was 8 µg/mL; in series [8], 4 µg/mL. The molecule further returned a solubility in [10] of less than 1000 µg/mL.

As to `CC(C)(C)c1ccc(CC2(Cc3cc(Br)cc(Br)c3)C(=O)N(CCCNC(=N)N)C(=O)N(CCCNC(=N)N)C2=O)cc1.O=C(O)C(F)(F)F.O=C(O)C(F)(F)F` (centres undefined), in series [1], the EC50 at 1 h was 169 µg/mL. Further, the selectivity ratio in series [2] was found to be 169; in series [3], 85; in series [7], 169; in series [9], 11. Besides, the minimal inhibitory concentration (MIC) is 1 µg/mL in [4], 16 µg/mL in [5], 2 µg/mL in series [6] and 1 µg/mL in [8].

In series [1], `NCCCCN1C(=O)N(CCCCN)C(=O)C(Cc2cc(Br)cc(Br)c2)(Cc2cc(Br)cc(Br)c2)C1=O.O=C(O)C(F)(F)F.O=C(O)C(F)(F)F` displayed an EC50 at 1 h of 79 µg/mL. In addition, the selectivity ratio in series [2] stood at 20; in series [3], 20; in series [7], 40; in series [9], 10. In addition, the minimum inhibitory concentration (MIC) in [4] stood at 4 µg/mL; in series [5], 8 µg/mL; in series [6] it was 4 µg/mL; in [8] it was 2 µg/mL.

In turn, `N=C(N)NCCCN1C(=O)N(CCCNC(=N)N)C(=O)C(Cc2ccc3cc(Br)ccc3n2)(Cc2ccc3cc(Br)ccc3n2)C1=O.O=C(O)C(F)(F)F.O=C(O)C(F)(F)F` had an EC50 at 1 h in [1] greater than 497 µg/mL. In addition, the selectivity ratio is greater than 62 in series [2] and greater than 124 in [7]. Further, the MIC in series [4] was 8 µg/mL; in series [5], greater than 128 µg/mL; in series [6] it was 64 µg/mL; in series [8] it was 4 µg/mL.

For the molecule `N=C(N)NCCCN1C(=O)N(CCCNC(=N)N)C(=O)C(Cc2ccc(C(F)(F)F)cc2)(Cc2ccc(C(F)(F)F)cc2)C1=O.O=C(O)C(F)(F)F.O=C(O)C(F)(F)F`, the concentration for a half-maximal effect (EC50) at 1 h in series [1] is greater than 435 µg/mL. Moreover, the values for the selectivity ratio in series [2] and in series [7] were greater than 54 and greater than 109, respectively. Besides, the minimal inhibitory concentration (MIC) in [4] was 8 µg/mL; in series [5], 256 µg/mL; in series [6], 128 µg/mL; in series [8], 4 µg/mL.

`O=C([O-])C(F)(F)F.O=C([O-])C(F)(F)F.O=C1N(CCCC[n+]2ccccc2)C(=O)C(Cc2cc(Br)cc(Br)c2)(Cc2cc(Br)cc(Br)c2)C(=O)N1CCCC[n+]1ccccc1`: in series [1], the concentration for a half-maximal effect (EC50) at 1 h was greater than 559 µg/mL. In addition, the results for the selectivity ratio in series [2], in [3] and in series [7] were greater than 280, greater than 70 and greater than 140, respectively. In addition, the MIC in series [4] was determined as 2 µg/mL; in series [5], 128 µg/mL; in series [6] it was 8 µg/mL; in series [8] it was 4 µg/mL.

`Cl.Cl.NCCCN1C(=O)N(CCCN)C(=O)C(Cc2cc(C(F)(F)F)cc(C(F)(F)F)c2)(Cc2cc(C(F)(F)F)cc(C(F)(F)F)c2)C1=O` registered a concentration giving a half-maximal response (EC50) in series [11] of 224 µg/mL. The MIC in series [4] and in series [6] was 8 µg/mL throughout. In addition, the solubility in [10] was no more than 1000 µg/mL.

Molecule `N=C(N)NCCCCN1C(=O)N(CCCCNC(=N)N)C(=O)C(Cc2cc(Br)cc(Br)c2)(Cc2ccc3ccccc3n2)C1=O.O=C(O)C(F)(F)F.O=C(O)C(F)(F)F` (centres undefined) registered an EC50 at 1 h in series [1] of 450 µg/mL. Moreover, the selectivity ratio stood at 225 in series [2] and 113 in series [7]. Besides, the MIC stood at 2 µg/mL in [4], 32 µg/mL in [5], 32 µg/mL in series [6] and 4 µg/mL in [8].

In turn, `NCCCN1C(=O)N(CCCN)C(=O)C(Cc2cc(C(F)(F)F)cc(C(F)(F)F)c2)(Cc2cc(C(F)(F)F)cc(C(F)(F)F)c2)C1=O.O=C(O)C(F)(F)F.O=C(O)C(F)(F)F` registered an EC50 at 1 h in series [1] of 176 µg/mL. Besides, the selectivity ratio in series [2] was 23; in [3] it was 23; in series [7] it was 46; in series [9] it was 23. Further, the MIC in [4] was found to be 8 µg/mL; in series [5] it was 8 µg/mL; in series [6], 8 µg/mL; in [8], 4 µg/mL. The molecule also showed a solubility in series [10] of less than 1000 µg/mL.

Take `Cl.Cl.N=C(N)NCCCN1C(=O)N(CCCNC(=N)N)C(=O)C(Cc2ccc(Br)c(Cl)c2)(Cc2ccc(Br)c(Cl)c2)C1=O`: the EC50 in [11] came to 291 µg/mL. Moreover, the minimum inhibitory concentration (MIC) in series [4] was 0.5 µg/mL; in series [6], 8 µg/mL. The molecule further yielded a solubility in series [10] of less than 1000 µg/mL.
